Measured values from ChEMBL document CHEMBL4152391, “Bile Acid Oligomers and Their Combination with Antibiotics To Combat Bacterial Infections” (J Med Chem, 2018).
≈ marks a conversion by molar mass, not a printed value. Calls of active or inactive are those of the source. No cut-off for these calls is given here.

Key:
[1] = tested on: Pseudomonas aeruginosa; experiment: Antibacterial activity against Pseudomonas aeruginosa at 5 to 100 ug after 18 hrs by agar disk-diffusion method; type: functional, organism-based
Procedure, shortened: (§1)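 Agar disk diffusion per CLSI: compound loaded on sterile 6 mm paper disks, dried, placed on Mueller Hinton agar lawned with bacteria at McFarland 0.5; cefotaxime positive and DMSO solvent controls; 37 °C for 18 h; zone of inhibition diameter measured to nearest whole mm.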

[2] = tested on: Staphylococcus aureus; experiment: Potentiation of ciprofloxacin-induced antibacterial activity against Staphylococcus aureus ATCC 29213 assessed as decrease in […] at 2 ug/ml after 18 hrs by checkerboard microdilution method relative to control; type: functional
Procedure, shortened: (§2)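 Checkerboard microdilution: 5x10^5 cfu/mL bacteria exposed to twofold serial dilutions of compound and antibiotic, alone and combined (0.03–32 µg/mL), 18 h at 37 °C. ΣFIC: ≤0.5 synergy; >0.5–1 additive; >1–4 indifferent; >4 antagonism.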

[3] = tested on: Candida albicans; experiment: Antifungal activity against Candida albicans ATCC 90028 at 30 ug after 24 hrs by agar disk-diffusion method; type: functional; conditions: ATCC 90028, 24 h, read-out: DIZ
Procedure, shortened: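 Candida disk diffusion on MHA with 2% glucose and 0.5 µg/mL methylene blue, following CLSI antifungal guidance; paper disks loaded with compound; incubated 37 °C for 24 h; zone of inhibition diameter read.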

[4] = tested on: Staphylococcus aureus; experiment: Potentiation of amikacin-induced antibacterial activity against Staphylococcus aureus ATCC 29213 assessed as decrease in […] at 2 ug/ml after 18 hrs by checkerboard microdilution method relative to control; type: functional; procedure, shortened: as §2
[5] = tested on: Staphylococcus aureus; experiment: Antibacterial activity against methicillin/ciprofloxacin/chloramphenicol-resistant Staphylococcus aureus ATCC 1704 clinical isolate after 18 hrs by broth microdilution method; type: functional, organism-based; conditions: ATCC 1704, 18 h
Procedure, shortened: (§3)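 Broth microdilution per CLSI for water-insoluble agents: twofold serial dilutions made in DMSO at 100x final, diluted in Mueller Hinton broth to 1% final DMSO; 5x10^5 cfu/mL bacteria exposed 18 h at 37 °C with positive, growth and sterility controls. MIC = lowest concentration giving complete growth inhibition (turbidity and XTT reduction); IC50 from OD600 dose-response inflection point.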

[6] = tested on: Staphylococcus aureus; experiment: Antibacterial activity against Staphylococcus aureus ATCC 29213 assessed as disruption of cell membrane at 0.5 times MIC after 18 hrs by scanning electron microscopic method; type: functional, organism-based
Procedure, shortened: (§4)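 Bacterial suspension (5x10^5 cfu/mL) exposed to compound at 0.5x and 1x MIC for 18 h at 37 °C alongside untreated control; centrifuged 10,000 rpm 10 min, pellets washed twice in normal saline, then processed for scanning electron microscopy.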

[7] = tested on: Staphylococcus aureus; experiment: Antibacterial activity against methicillin/ciprofloxacin-resistant Staphylococcus aureus ATCC 2673 clinical isolate after 18 hrs by broth microdilution method; type: functional, organism-based; conditions: ATCC 2673, 18 h; procedure, shortened: as §3
[8] = tested on: Staphylococcus aureus; experiment: Antibacterial activity against Staphylococcus aureus ATCC 29213 assessed as bleb formation at 0.5 times MIC after 18 hrs by scanning electron microscopic method; type: functional, organism-based; procedure, shortened: as §4
[9] = tested on: Staphylococcus aureus; experiment: Potentiation of amikacin-induced antibacterial activity against Staphylococcus aureus ATCC 29213 assessed as FICI index at 2 ug/ml after 18 hrs by checkerboard microdilution method relative to control; type: functional; procedure, shortened: as §2
[10] = tested on: Escherichia coli; experiment: Antibacterial activity against Escherichia coli ATCC 25922 at 5 to 100 ug after 18 hrs by agar disk-diffusion method; type: functional, organism-based; procedure, shortened: as §1
[11] = tested on: Staphylococcus aureus; experiment: Antibacterial activity against Staphylococcus aureus ATCC 29213 after 18 hrs by broth microdilution method; type: functional, organism-based; conditions: ATCC 29213, 18 h; procedure, shortened: as §3
[12] = tested on: HEK293; experiment: Cytotoxicity against HEK293 cells assessed as decrease in cell viability at 1 to 200 uM after 24 hrs by Alamar Blue assay; type: cell-based; conditions: human, hek293, 24 h
Procedure, shortened: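 HEK293 cells in DMEM HG, 10% FBS, 1% pen-strep, 37 °C 5% CO2, passage under 30, used at 80% confluency; seeded 1×10^4/well, after 24 h washed and treated 24 h with 1–200 µM in complete medium; alamar blue (0.15 mg/mL) added for 4 h, absorbance 570 and 600 nm; viability relative to untreated cells as 100%.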

[13] = tested on: Staphylococcus aureus; experiment: Potentiation of vancomycin-induced antibacterial activity against Staphylococcus aureus ATCC 29213 assessed as decrease in […] at 2 ug/ml after 18 hrs by checkerboard microdilution method relative to control; type: functional; procedure, shortened: as §2
[14] = tested on: Staphylococcus aureus; experiment: Potentiation of cefotaxime-induced antibacterial activity against Staphylococcus aureus ATCC 29213 assessed as decrease in cefotaxime MIC at 2 ug/ml after 18 hrs by checkerboard microdilution method relative to control; type: functional; procedure, shortened: as §2
[15] = tested on: Staphylococcus aureus; experiment: Potentiation of cefotaxime-induced antibacterial activity against Staphylococcus aureus ATCC 29213 assessed as FICI index at 2 ug/ml after 18 hrs by checkerboard microdilution method relative to control; type: functional; procedure, shortened: as §2
[16] = tested on: Staphylococcus aureus; experiment: Potentiation of vancomycin-induced antibacterial activity against Staphylococcus aureus ATCC 29213 assessed as FICI index at 2 ug/ml after 18 hrs by checkerboard microdilution method relative to control; type: functional; procedure, shortened: as §2
[17] = tested on: Staphylococcus aureus; experiment: Antibiofilm activity against Staphylococcus aureus ATCC 29213 after 18 hrs by XTT-menadione assay; type: functional
Procedure, shortened: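 Biofilms grown 24 h at 37 °C from suspension at OD600 0.1 in tryptic soy broth with 1% glucose, washed twice with saline, exposed 18 h at 37 °C to twofold serial dilutions; growth and sterility controls. Read by XTT (0.5 mg/mL)–menadione (10 µM) in MHB, 1 h dark at 37 °C, absorbance 450 nm; MBIC50 and MBIC100 = 50% and 100% inhibition.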

[18] = tested on: Staphylococcus aureus; experiment: Antibacterial activity against methicillin/ciprofloxacin-resistant Staphylococcus aureus ATCC 2673 clinical isolate at 5 to 100 ug after 18 hrs by agar disk-diffusion method; type: functional
Procedure, shortened: (§5)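 CLSI agar disk diffusion: 5 to 100 µg compound loaded on 6 mm sterile paper disks, dried, placed on Mueller Hinton agar lawned with McFarland 0.5 bacterial suspension; cefotaxime positive and DMSO solvent controls run alongside; 18 h at 37 °C, inhibition zone diameter read to nearest whole mm.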

[19] = tested on: Staphylococcus aureus; experiment: Antibacterial activity against Staphylococcus aureus ATCC 29213 at 30 ug after 18 hrs by agar disk-diffusion method; type: functional; conditions: ATCC 29213, 18 h, read-out: DIZ; procedure, shortened: as §1
[20] = tested on: Staphylococcus aureus; experiment: Potentiation of ciprofloxacin-induced antibacterial activity against Staphylococcus aureus ATCC 29213 assessed as FICI index at 2 ug/ml after 18 hrs by checkerboard microdilution method relative to control; type: functional; procedure, shortened: as §2
[21] = tested on: Staphylococcus aureus; experiment: Antibacterial activity against methicillin/ciprofloxacin/chloramphenicol-resistant Staphylococcus aureus ATCC 1704 clinical isolate at 5 to 100 ug after 18 hrs by agar disk-diffusion method; type: functional; procedure, shortened: as §5
[22] = tested on: Staphylococcus aureus; experiment: Antibacterial activity against Staphylococcus aureus ATCC 29213 assessed as shriveling at 0.5 times MIC after 18 hrs by scanning electron microscopic method; type: functional, organism-based; procedure, shortened: as §4

C[C@H](CCC(=O)NCCNCCNC(=O)CC[C@@H](C)[C@H]1CC[C@H]2[C@@H]3[C@H](O)C[C@@H]4C[C@H](O)CC[C@]4(C)[C@H]3C[C@H](O)[C@]12C)[C@H]1CC[C@H]2[C@@H]3[C@H](O)C[C@@H]4C[C@H](O)CC[C@]4(C)[C@H]3C[C@H](O)[C@]12C
Activity [1]: inactive
fold change (FC) [2]: 17
zone of inhibition at 30 µg/disc [3]: 10 mm
fold change (FC) [4]: 67
IC50 [5]: 4.36 µg/mL (≈ 4.93 µM)
MIC [5]: 8 µg/mL (≈ 9.05 µM)
Activity [6]: Active
IC50 [7]: 2.18 µg/mL (≈ 2.47 µM)
MIC [7]: 4 µg/mL (≈ 4.52 µM)
Activity [8]: Active
fractional inhibitory concentration index (FICI) [9]: 0.51
Activity [10]: inactive
IC50 [11]: 2.87 µg/mL (≈ 3.25 µM)
MIC [11]: 4 µg/mL (≈ 4.52 µM)
Activity [12]: Non-Toxic
fold change (FC) [13]: 2
fold change (FC) [14]: 33
fractional inhibitory concentration index (FICI) [15]: 0.53
fractional inhibitory concentration index (FICI) [16]: 1
MBIC100 [17]: 32 µg/mL
diameter of the inhibition zone (DIZ) [18]: 13 mm
zone of inhibition at 30 µg/disc [19]: 14 mm
fractional inhibitory concentration index (FICI) [20]: 0.56
diameter of the inhibition zone (DIZ) [21]: 13 mm
Activity [22]: Active
